Assay results as given in ChEMBL document CHEMBL1123282, “Antiinflammatory activity of substituted 6-hydroxypyrimido[2,1-f]purine-2,4,8(1H,3H,9H)-triones. Atypical nonsteroidal antiinflammatory agents” (J Med Chem, 1986).
Where “and” joins values, the source holds several entries; their conditions need not be identical. Equal entries are not always repeated.

Assays:
Rattus norvegicus [1] = experiment: Tested in vivo for antiinflammatory activity against chronic adjuvant arthritic rat by prophylactic inhibition 1 degree paw after peroral administration of 9 mg/kg of dose; format: functional; details: route oral
Procedure, shortened: (§1)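 Prophylactic regimen, rats. Adjuvant is heat-killed Mycobacterium tuberculosis ground to a fine powder in paraffin oil (6 mg/mL); 0.1 mL is injected into the left hind paw. Oral drug is given 1 h before adjuvant challenge, then for 21 consecutive days; controls receive methyl cellulose. Left (1°) and right (2°) hind paw volumes are measured by plethysmograph.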

Rattus norvegicus [2] = experiment: In vivo antiinflammatory activity against rats by RPAR(reverse passive Arthus reaction) synovitis method; format: functional; set-up: concentration or dose not given beside the values
Procedure, shortened: (§2)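 Lewis rats, oral drug or placebo 1 h before iv BSA (2.28 mg in saline), then intraarticular rabbit anti-BSA (0.54 mg) into one knee and saline into the other, under light anesthesia. Second oral dose at 3 h; the total of both doses is the calculated dose. About 17 h after induction, subpatellar tissue with synovium is excised and weighed. Response is antibody-minus-saline knee weight, tested by analysis of variance.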

Rattus norvegicus [3] = experiment: Compound was tested in vivo against chronic adjuvant arthritic rat by prophylactic inhibition 2 degree paw. Relative potency with respect to (8-Benzyl-5-hydroxy-1,3-dimethyl-6-propyl-1H,8H-1,3,4b,8,9-pentaaza-fluorene-2,4,7-trione); format: functional
Rattus norvegicus [4] = experiment: Compound was tested in vivo for antiinflammatory activity against chronic adjuvant arthritic rat by prophylactic inhibition 2 degree paw after peroral administration of 18 mg/kg of dose; details: po
Rattus norvegicus [5] = experiment: Compound was tested in vivo for antiinflammatory activity against chronic adjuvant arthritic rat by prophylactic inhibition 1 degree paw after peroral administration of 36 mg/kg of dose; details: po
Rattus norvegicus [6] = experiment: Tested in vivo for antiinflammatory activity against chronic adjuvant arthritic rat by prophylactic inhibition 2 degree paw after peroral administration of 9 mg/kg of dose; format: functional; details: route oral; procedure, shortened: as §1
Rattus norvegicus [7] = experiment: Compound was tested in vivo for antiinflammatory activity against chronic adjuvant arthritic rat by prophylactic inhibition 2 degree paw after peroral administration of 36 mg/kg of dose; details: po
Rattus norvegicus [8] = experiment: Antiinflammatory activity against collagen II arthritis in rats, activity% inhibition in injected paw edema; format: functional; set-up: concentration or dose not given beside the values
Procedure, shortened: (§3)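 Rats immunised with bovine articular-cartilage type II collagen (dissolved in 0.01 M AcOH for 24 h at 4 °C, dialysed against saline) mixed in equal volume with incomplete Freund's adjuvant. Paws were examined weekly for 7 weeks. An animal counted as arthritic at Δ paw volume ≥8.0 (injected paw) or ≥4.0 (noninjected paw). Bone lesions were scored on lateral-projection foot radiographs. 16 rats/group.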

Rattus norvegicus [9] = experiment: Compound was tested in vivo for antiinflammatory activity against chronic adjuvant arthritic rat by therapeutic inhibition 2 degree paw. Relative potency with respect to (8-Benzyl-5-hydroxy-1,3-dimethyl-6-propyl-1H,8H-1,3,4b,8,9-pentaaza-fluorene-2; format: functional
Rattus norvegicus [10] = experiment: Compound was tested in vivo for antiinflammatory activity against chronic adjuvant arthritic rat by prophylactic inhibition 1 degree paw after peroral administration of 18 mg/kg of dose; format: functional
Procedure, shortened: (§4)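 Prophylactic adjuvant arthritis: heat-killed Mycobacterium tuberculosis powder in paraffin oil (6 mg/mL), 0.1 mL injected into the left hind paw. Drug given orally 1 h before adjuvant, then for 21 consecutive days; controls received methyl cellulose. Left (1°) and right (2°) hind paw volumes were measured by plethysmograph.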

Rattus norvegicus [11] = experiment: Compound was tested in vivo for antiinflammatory activity against chronic adjuvant arthritic rat by therapeutic inhibition 2 degree paw after peroral administration of 9 mg/kg of dose; format: functional; details: route oral
Rattus norvegicus [12] = organism: Rattus norvegicus; experiment: Antiinflammatory activity on the development of collagen II arthritis in rats, measured based on animals positive for arthritis by the presence of bone lesions; format: functional; procedure, shortened: as §3
Rattus norvegicus [13] = organism: Rattus norvegicus; experiment: Antiinflammatory activity by immune response to collagen II antigen in rats antibody titer was determined by passive hemagglutinination; format: functional
Procedure, shortened: (§5)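 In rats with bovine type II collagen/incomplete Freund's adjuvant arthritis, the antibody response to collagen II was titred by passive hemagglutination. The delayed-type hypersensitivity component, ear thickness 24 h after intrapinna antigen, was read at day 21.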

Rattus norvegicus [14] = experiment: Compound was tested in vivo for antiinflammatory activity against chronic adjuvant arthritic rat by therapeutic inhibition 1 degree paw after peroral administration of 36 mg/kg of dose; details: route oral
Rattus norvegicus [15] = organism: Rattus norvegicus; experiment: Delayed Type hypersensitivity (DTH) is measured by increase in ear thickness 24 hours after antigen injection into pinna; format: functional
Rattus norvegicus [16] = experiment: Compound was tested in vivo for antiinflammatory activity against chronic adjuvant arthritic rat by prophylactic inhibition 2 degree paw after peroral administration of 18 mg/kg of dose; format: functional; details: route oral; procedure, shortened: as §4
Rattus norvegicus [17] = experiment: Antiinflammatory activity on the development of collagen II arthritis in rats, measured based on animals positive for arthritis by the presence of paw edema; format: functional; procedure, shortened: as §3
Rattus norvegicus [18] = experiment: Compound was tested in vivo for antiinflammatory activity against chronic adjuvant arthritic rat by prophylactic inhibition 2 degree paw after peroral administration of 36 mg/kg of dose; format: functional; details: po
[19] = biological target: Cyclooxygenase (Rattus norvegicus) (UniProt P35355+Q63921); experiment: In vitro inhibitory activity against Prostaglandin G/H synthase in rat neutrophils at a dose of 50 uM
Rattus norvegicus [20] = experiment: Compound was tested in vivo for antiinflammatory activity against chronic adjuvant arthritic rat by therapeutic inhibition 1 degree paw after peroral administration of 9 mg/kg of dose; format: functional; details: route oral
Rattus norvegicus [21] = experiment: Compound was tested in vivo for antiinflammatory activity against chronic adjuvant arthritic rat by prophylactic inhibition 1 degree paw after peroral administration of 36 mg/kg of dose; format: functional; details: po
Rattus norvegicus [22] = experiment: Antiinflammatory activity against collagen II arthritis in rats, activity % inhibition in noninjected paw edema; format: functional; set-up: concentration or dose not given beside the values; procedure, shortened: as §3
Rattus norvegicus [23] = experiment: Compound was tested in vivo for antiinflammatory activity against chronic adjuvant arthritic rat by therapeutic inhibition 2 degree paw after peroral administration of 36 mg/kg of dose; details: route oral
[24] = biological target: T1, Polyunsaturated fatty acid 5-lipoxygenase (Rattus norvegicus) (UniProt P12527); experiment: In vitro inhibitory activity against Lipoxygenase in rat neutrophils at a dose of 50 uM
T1 sequence (whole entry): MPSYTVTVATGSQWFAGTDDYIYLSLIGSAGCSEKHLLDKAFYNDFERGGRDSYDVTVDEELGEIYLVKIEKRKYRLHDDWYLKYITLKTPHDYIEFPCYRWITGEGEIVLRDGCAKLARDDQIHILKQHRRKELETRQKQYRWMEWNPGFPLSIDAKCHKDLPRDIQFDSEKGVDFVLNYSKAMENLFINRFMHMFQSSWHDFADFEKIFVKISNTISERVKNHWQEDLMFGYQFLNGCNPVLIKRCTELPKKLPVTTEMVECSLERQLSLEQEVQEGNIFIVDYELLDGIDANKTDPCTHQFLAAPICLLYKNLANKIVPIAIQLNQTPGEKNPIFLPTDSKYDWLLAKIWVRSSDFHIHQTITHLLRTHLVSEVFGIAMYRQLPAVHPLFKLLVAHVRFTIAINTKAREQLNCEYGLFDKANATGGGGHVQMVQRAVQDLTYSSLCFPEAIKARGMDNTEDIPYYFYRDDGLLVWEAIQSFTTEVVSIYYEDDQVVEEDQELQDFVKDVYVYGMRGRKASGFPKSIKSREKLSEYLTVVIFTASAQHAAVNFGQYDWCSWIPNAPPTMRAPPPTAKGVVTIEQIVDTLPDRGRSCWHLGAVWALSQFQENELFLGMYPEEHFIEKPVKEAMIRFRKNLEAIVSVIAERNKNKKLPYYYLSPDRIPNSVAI
Procedure, shortened: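 Neutrophils come from the 4 h pleural exudate of male Wistar-Lewis rats given iv BSA plus intrapleural rabbit anti-BSA IgG. Cells are washed, red cells lysed with NH4Cl, and resuspended at about 5×10^6 cells/0.1 mL in Tris pH 7.4 with NaCl and 1 mM CaCl2. Cells are preincubated with compound 4 min at room temperature.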

Rattus norvegicus [25] = experiment: Compound was tested in vivo for antiinflammatory activity against rats by RPAR(reverse passive Arthus reaction) synovitis method ata dose of 50 mg/kg, po; format: functional; procedure, shortened: as §2
Rattus norvegicus [26] = organism: Rattus norvegicus; experiment: Compound was tested for antiinflammatory activity by immune response to collagen II antigen in rats, antibody titer was determined by passive hemagglutinination; format: functional; procedure, shortened: as §5
Rattus norvegicus [27] = organism: Rattus norvegicus; experiment: Compound was tested for antiinflammatory activity against collagen II arthritis in rats,; format: functional; procedure, shortened: as §3
Rattus norvegicus [28] = organism: Rattus norvegicus; experiment: compound was tested for antiinflammatory activity against collagen II arthritis in rats,; format: functional
Procedure, shortened: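 Arthritis induced in rats by injection of bovine articular cartilage type II collagen (dissolved in 0.01 M AcOH, dialysed against saline) mixed 1:1 with incomplete Freund's adjuvant. Paw inflammation checked weekly for 7 weeks. Inhibition = [Δpaw vol(collagen) − Δpaw vol(collagen + drug)]/[Δpaw vol(collagen) − Δpaw vol(ICFA control)] × 100. Bone damage scored by lateral-projection radiography; p ≤ 0.05 by Student's t-test.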

Rattus norvegicus [29] = experiment: Compound was tested in vivo for antiinflammatory activity against chronic adjuvant arthritic rat by prophylactic inhibition 1 degree paw after peroral administration of 2 mg/kg of dose; details: po, read-out: Inhibition
Rattus norvegicus [30] = experiment: Compound was tested in vivo for antiinflammatory activity against chronic adjuvant arthritic rat by prophylactic inhibition 2 degree paw after peroral administration of 2 mg/kg of dose; details: po, read-out: Inhibition
Rattus norvegicus [31] = experiment: Compound was tested in vivo for antiinflammatory activity against chronic adjuvant arthritic rat by therapeutic inhibition 2 degree paw after peroral administration of 5 mg/kg of dose; details: po, read-out: Inhibition
Rattus norvegicus [32] = experiment: Compound was tested in vivo for antiinflammatory activity against rats by RPAR(reverse passive Arthus reaction) synovitis method; format: functional; procedure, shortened: as §2
Rattus norvegicus [33] = experiment: Compound was tested in vivo for antiinflammatory activity against chronic adjuvant arthritic rat by therapeutic inhibition 1 degree paw after peroral administration of 5 mg/kg of dose; details: po, read-out: Inhibition

| Structure (SMILES) | inhibition in vivo at 9 mg/kg (Rattus norvegicus [1]) [%] | Inhibition (Rattus norvegicus [2]) [%] | Relative potency (Rattus norvegicus [3]) | inhibition in vivo at 18 mg/kg (Rattus norvegicus [4]) [%] | inhibition in vivo at 36 mg/kg (Rattus norvegicus [5]) [%] | inhibition in vivo at 9 mg/kg (Rattus norvegicus [6]) [%] | inhibition in vivo at 36 mg/kg (Rattus norvegicus [7]) [%] | Inhibition (Rattus norvegicus [8]) [%] | Positive (Rattus norvegicus [12]) [%] | Antibody titer (Rattus norvegicus [13]) | DTH (Rattus norvegicus [15]) [mm] | Positive (Rattus norvegicus [17]) [%] | Inhibition (Rattus norvegicus [22]) [%] | other results |
| --- | --- | --- | --- | --- | --- | --- | --- | --- | --- | --- | --- | --- | --- | --- |
| CCCCc1c(O)n(Cc2ccc(F)cc2)c2nc3c(c(=O)n(C)c(=O)n3C)n2c1=O | 28 | 27 | 3.8 | 70 | 74 | 59 | 74 |  |  |  |  |  |  |  |
| CCCc1c(O)n(Cc2ccccc2)c2nc3c(c(=O)n(C)c(=O)n3C)n2c1=O | 16 | 33 | 1 |  |  | 38 |  | 9.6 | 26.7 | 9.2 | 0.0464 | 26.7 | 37.5 | Relative potency (Rattus norvegicus [9]): 1; inhibition in vivo at 18 mg/kg (Rattus norvegicus [10]; Rattus norvegicus, po): 41%; Inhibition (Rattus norvegicus [10]; route oral, 18 mg/kg): 41%; inhibition in vivo at 9 mg/kg (Rattus norvegicus [11]): 15%; Inhibition (Rattus norvegicus [14]): 64%; inhibition in vivo at 18 mg/kg (Rattus norvegicus [16]): 52%; inhibition in vivo at 36 mg/kg (Rattus norvegicus [18]): 78%; inhibition [19]: 43%; inhibition in vivo at 9 mg/kg (Rattus norvegicus [20]): 17%; inhibition in vivo at 36 mg/kg (Rattus norvegicus [21]): 59%; Inhibition (Rattus norvegicus [23]): 77%; inhibition [24]: 0% and 5% |
| CCCCc1c(O)n(Cc2ccccc2)c2nc3c(c(=O)n(C)c(=O)n3C)n2c1=O | 17 | 48 | 2.1 | 64 | 52 | 55 | 79 |  |  |  |  |  |  |  |
| Cc1c(O)n(Cc2cccc(F)c2)c2nc3c(c(=O)n(C)c(=O)n3C)n2c1=O |  |  |  |  |  |  |  |  |  |  |  |  |  | inhibition in vivo at 50 mg/kg (Rattus norvegicus [25]): 0% |
| CC(C)(S)[C@@H](N)C(=O)O [PENICILLAMINE] |  |  |  |  |  |  |  | 36 |  |  | 0.0538 |  | 42.6 | Antibody titer (Rattus norvegicus [26]): 10.7; Positive (Rattus norvegicus [27]): 31.5%; Positive (Rattus norvegicus [28]): 31.3% |
| CN1C(C(=O)Nc2ccccn2)=C(O)c2ccccc2S1(=O)=O [PIROXICAM] |  |  |  |  |  |  |  | 0 | 60 | 12.2 | 0.0526 | 73.3 | 0 | inhibition in vivo at 2 mg/kg (Rattus norvegicus [29]): 66%; inhibition in vivo at 2 mg/kg (Rattus norvegicus [30]): 84%; inhibition in vivo at 5 mg/kg (Rattus norvegicus [31]): 80%; ED50 (Rattus norvegicus [32]): 3.5 mg/kg; inhibition in vivo at 5 mg/kg (Rattus norvegicus [33]): 68% |
